11 molecules from ChEMBL document CHEMBL3425480 (J Med Chem, 2015) can be followed below.

Data set [1] has as its target Phosphatidylinositol 4-kinase type 2-alpha (Homo sapiens, UniProt Q9BTU6). Kind of data set: Inhibition of PI4K2alpha (unknown origin) assessed as hydrolysis of ATP for 60 mins by ADP-Glo kinase assay. An outline of the steps: (§1)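 ADP-Glo lipid kinase assay, 5 μL. Final enzyme: PI4K IIIβ 4 ng/μL, IIIα 2 ng/μL, IIα 2 ng/μL. Substrate PI/PS 50 μM, ATP 100 μM final. Inhibitors from 10 mM DMSO stocks. Run 60 min at 25 °C, ADP by luminescence.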

A further data set has as its system Human rhinovirus sp. Kind of data set: Antirhinovirus activity in HRVM infected in H1-HeLa cells assessed as inhibition of virus-induced cytopathic effect after 3 days by Cell-Titer Glo viability assay. Type of data set: functional, organism-based. The conditions noted are these: 72 h. The gist of the method:
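H1-HeLa cells in RPMI with 10% heat-inactivated FBS and antibiotics, premixed in batch with HRV1A, HRV14 and HRV16, each at 4× TCID90. Replicate 3-fold serial dilutions in DMSO transferred acoustically (384-well). Incubated three days at 33 °C. Cytopathic effect read as viability by CellTiter-Glo.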
A general note: Damage to the host cells serves as the signal in cytopathic effect assays.

Data set [2] relates to Hepatitis C virus. Description: Antiviral activity in HCV 1b infected in HUH 7-lunet cells after 3 days by Dual-Glo luciferase assay. The data set is classed as functional, cell-based, Hepacivirus hominis. The note with it: genotype 1b, Huh-7, 72 h. The gist of the method: (§2)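 Multiplex replicon assay in HUH 7-lunet cells carrying a genotype 1b replicon (I389luc-ubi-neo/NS3-3′/ET) or a 2a JFH-1 replicon (2aLucNeo-25). Cells kept in DMEM with GlutaMAX, 10% non-heat-inactivated FBS, 1 mg/mL G-418 and nonessential amino acids. 1600 cells/well (384-well) given serial dilutions. After three days, Renilla luciferase read by Dual-Glo.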

The nature of data set [3]: Inhibition of PI4K3alpha (unknown origin) assessed as hydrolysis of ATP for 60 mins by ADP-Glo kinase assay. On the set-up: species or system Homo sapiens. An outline of the steps: as §1
In data set [4] the test system is Coxsackievirus B3. Description: Anticoxsackie activity in CVB3 strain Nancy infected in human HeLa cells assessed as inhibition of virus-induced cytopathic effect after 4 hrs by XTT assay. The data set is classed as functional, cell-based. The note with it: Enterovirus B, 3 days, in the assay text read “after 3 days” for “after 4 hrs”. The gist of the method:
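HeLa cells seeded a day ahead (30000/well) in DMEM with L-glutamine, 2% FBS, penicillin/streptomycin. 3-fold serial compound dilutions in triplicate, 1 h preincubation, then CVB3 added at MOI 0.005 IU/cell. Incubated 3 days at 37 °C, 5% CO2. Viability by XTT over 4 h, absorbance of formazan read. EC50 by nonlinear regression of % viability vs log10 concentration.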

Data set [5] in a line: Inhibition of PI4K3beta (unknown origin) assessed as hydrolysis of ATP for 60 mins by ADP-Glo kinase assay. On the set-up: species or system Homo sapiens. An outline of the steps: as §1
Background: In ADP-Glo the light output rises with the ADP produced.

Data set [6] deals with Hepatitis C virus. Description: Antiviral activity in HCV 2a JFH1 infected in HUH 7-lunet cells after 3 days by Dual-Glo luciferase assay. Type of data set: functional, cell-based, Hepacivirus hominis. The note with it: subtype 2a JFH1, Huh-7, 72 h. The gist of the method: as §2
Data set [7] can be described thus: Cytotoxicity against human HeLa cells. Type of data set: cell-based.
In data set [8] the test system is Coxsackievirus B3. Kind of data set: Anticoxsackie activity in CVB3 strain Nancy infected in human HeLa cells assessed as inhibition of virus-induced cytopathic effect after 3 days by XTT assay. The note with it: Enterovirus B.

Phosphatidylinositol 4-kinase type 2-alpha, sequence (Q9BTU6 whole entry): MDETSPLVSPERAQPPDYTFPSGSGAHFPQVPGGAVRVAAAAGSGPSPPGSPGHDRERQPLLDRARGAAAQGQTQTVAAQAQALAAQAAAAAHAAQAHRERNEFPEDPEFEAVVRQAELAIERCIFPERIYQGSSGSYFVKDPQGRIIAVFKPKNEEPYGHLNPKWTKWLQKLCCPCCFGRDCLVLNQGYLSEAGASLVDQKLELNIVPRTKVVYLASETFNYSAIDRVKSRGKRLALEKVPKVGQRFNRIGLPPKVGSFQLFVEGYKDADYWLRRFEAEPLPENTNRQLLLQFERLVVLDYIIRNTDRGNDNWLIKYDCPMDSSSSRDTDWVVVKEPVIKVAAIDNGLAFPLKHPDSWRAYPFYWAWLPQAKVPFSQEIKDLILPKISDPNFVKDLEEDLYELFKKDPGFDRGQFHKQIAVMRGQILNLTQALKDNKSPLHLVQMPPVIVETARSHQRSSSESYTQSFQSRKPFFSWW

Regarding `COc1ccc(-c2c(C)nc3c(N)cc(Cl)nn23)cc1OC`, the IC50 in [1] is over 100 µM; in data set [3], over 100 µM; in data set [5] it was 0.083 µM. In addition, the EC50 in the data set on Human rhinovirus sp. came to 0.89 µM; in the data set on Hepatitis C virus [2], 0.21 µM; with Coxsackievirus B3 [4], 0.023 µM; in the data set on Hepatitis C virus [6], 26.5 µM. For the same molecule, it took 1.75 µM to reach half-maximal cytotoxicity in data set [7] (CC50).

As for `COc1ccc(-c2c(C)nc3c(NCCN4CCOCC4)ccnn23)cc1OC`, the IC50 in data set [1] is over 100 µM; in data set [3] it was 27.5 µM; in data set [5], 0.093 µM. Also, the EC50 in the data set with Human rhinovirus sp. was determined as 0.88 µM; with Hepatitis C virus [2] it was 0.37 µM; in the data set on Coxsackievirus B3 [4], 0.5 µM; in the data set with Hepatitis C virus [6], 17.9 µM. The CC50 in data set [7] is over 50 µM.

Turning to `COc1ccc(-c2c(C)nn3c(NCCNC(C)=O)cc(C)nc23)cc1OC`, the results for the IC50 in data set [1], in data set [3] and in [5] were over 100 µM, 59.5 µM and 0.07 µM, respectively. For the same molecule, the EC50 is 2.9 µM in the data set with Human rhinovirus sp., 1.03 µM in the data set on Hepatitis C virus [2], 1.23 µM in the data set with Coxsackievirus B3 [4] and over 44 µM with Hepatitis C virus [6]. The same molecule came in with a CC50 in data set [7] of over 50 µM.

Take `COc1ccc(-c2c(C)nn3c(NCCOC(C)=O)cc(C)nc23)cc1OC`: the figures for the IC50 in data set [1], in [3] and in data set [5] were over 100 µM, 29.5 µM and 0.067 µM, respectively. Also, the EC50 was 1.38 µM with Human rhinovirus sp., 0.96 µM in the data set with Hepatitis C virus [2], 0.86 µM in the data set on Coxsackievirus B3 [4] and over 44 µM in the data set with Hepatitis C virus [6]. In [7], this molecule came in with a CC50 of over 50 µM.

In the case of `COc1ccc(-c2c(C)nc3c(NCCNC(C)=O)ccnn23)cc1OC`, the IC50 in [1] was over 100 µM; in data set [3], 33.7 µM; in data set [5], 0.092 µM. Also, the EC50 in the data set with Human rhinovirus sp. turned out to be 2.9 µM; in the data set with Hepatitis C virus [2], 0.36 µM; with Coxsackievirus B3 [4] it was 0.28 µM; in the data set on Hepatitis C virus [6], 27.9 µM. In addition, in [7], the CC50 was over 50 µM.

In the case of `COc1ccc(-c2c(C)nn3c(NCCN4CCOCC4)cc(C)nc23)cc1OC`, the EC50 was 2.5 µM in the data set on Human rhinovirus sp., 1.03 µM with Hepatitis C virus [2], 3.38 µM in the data set on Coxsackievirus B3 [4] and over 44 µM in the data set on Hepatitis C virus [6].

Take `CC(=O)NCCNc1cc(Cl)nn2c(-c3ccc(F)c(C=O)c3)c(C)nc12`: the IC50 in data set [1] is over 100 µM; in data set [3], over 100 µM; in [5], 0.089 µM. In addition, the EC50 in the data set on Human rhinovirus sp. is 24.3 µM; in the data set with Hepatitis C virus [2], 5.3 µM; in the data set on Coxsackievirus B3 [4] it was over 50 µM; with Hepatitis C virus [6] it was 13.6 µM. This molecule returned a CC50 in [7] of over 50 µM.

As for `COc1ccc(-c2c(C)nc3c(NCCNC(C)=O)cc(Cl)nn23)cc1OC`, the results for the IC50 in data set [1] and in [3] were over 100 µM and 82.7 µM, respectively. Moreover, the EC50 in the data set with Human rhinovirus sp. amounted to 1.09 µM; in the data set with Hepatitis C virus [2] it was 0.29 µM; in the data set on Coxsackievirus B3 [4] it was 0.75 µM; with Hepatitis C virus [6] it was 31.8 µM. The molecule further came in with a CC50 in data set [7] of over 50 µM.

With `COc1ccc(-c2c(C)nn3c(NCCNC(=O)C(C)C)cc(C)nc23)cc1OC`, the values for the IC50 in [1], in [3] and in data set [5] were over 100 µM, 62.1 µM and 0.12 µM, respectively. The EC50 is 1.62 µM in the data set on Human rhinovirus sp., 1.21 µM in the data set on Hepatitis C virus [2], 11 µM in the data set with Coxsackievirus B3 [4] and over 44 µM in the data set with Hepatitis C virus [6]. In addition, the CC50 in data set [7] was over 50 µM.

Take `COc1ccc(-c2c(C)nn3c(NCCNS(C)(=O)=O)cc(C)nc23)cc1OC`: the figures for the IC50 in [1], in data set [3] and in [5] were over 100 µM, 29.3 µM and 0.12 µM, respectively. In addition, the EC50 in the data set on Human rhinovirus sp. was determined as 3 µM; in the data set with Hepatitis C virus [2], 0.91 µM; in the data set on Coxsackievirus B3 [8], 1.43 µM; in the data set with Hepatitis C virus [6], 42.5 µM. Further, the 50% cytotoxic concentration (CC50) in [7] is over 50 µM.

As to `C[C@@]1(O)[C@H](O)[C@@H](CO)O[C@H]1n1ccc2c(N)ncnc21` [BETA-2'-C-METHYL-7-DEAZA-ADENOSINE], the EC50 is 5.1 µM in the data set with Human rhinovirus sp., 0.21 µM in the data set on Hepatitis C virus [2] and 0.21 µM in the data set on Hepatitis C virus [6]. The same molecule displayed a CC50 in data set [7] of over 50 µM.

Broadly, the IC50 is the concentration at which inhibition is half-maximal. For orientation: EC50 means the midpoint of the concentration-response curve. By CC50 is commonly meant the concentration that lowers cell viability or growth by half.
